Test results taken from ChEMBL document CHEMBL4196173, “Stabilized β-Hairpin Peptide Inhibits Insulin Degrading Enzyme” (J Med Chem, 2018).
Bridge positions count the residues as written; N and C are the ends. Square brackets hold non-standard residues; d marks the D form. Peptide text beside a SMILES is read from it. * marks the point of attachment. Ileψ(thiazoline)Cys = CC[C@H](C)[C@H](N)C1=N[C@H](C(=O)*)CS1; dOrn = NCCC[C@@H](N)C(=O)O

Assays:
[1] = target: T1, Insulin-degrading enzyme (Mus musculus, UniProt Q9JHR7); experiment: Inhibition of mouse His-tagged IDE (42 to 1019 residues) using fluorophore/quencher-tagged RPPGFSAFK(Dnp)-OH peptide as substrate preincubated for 10 mins followed by substrate addition measured over 5 mins by TR-FRET assay
T1 sequence (Q9JHR7 whole entry): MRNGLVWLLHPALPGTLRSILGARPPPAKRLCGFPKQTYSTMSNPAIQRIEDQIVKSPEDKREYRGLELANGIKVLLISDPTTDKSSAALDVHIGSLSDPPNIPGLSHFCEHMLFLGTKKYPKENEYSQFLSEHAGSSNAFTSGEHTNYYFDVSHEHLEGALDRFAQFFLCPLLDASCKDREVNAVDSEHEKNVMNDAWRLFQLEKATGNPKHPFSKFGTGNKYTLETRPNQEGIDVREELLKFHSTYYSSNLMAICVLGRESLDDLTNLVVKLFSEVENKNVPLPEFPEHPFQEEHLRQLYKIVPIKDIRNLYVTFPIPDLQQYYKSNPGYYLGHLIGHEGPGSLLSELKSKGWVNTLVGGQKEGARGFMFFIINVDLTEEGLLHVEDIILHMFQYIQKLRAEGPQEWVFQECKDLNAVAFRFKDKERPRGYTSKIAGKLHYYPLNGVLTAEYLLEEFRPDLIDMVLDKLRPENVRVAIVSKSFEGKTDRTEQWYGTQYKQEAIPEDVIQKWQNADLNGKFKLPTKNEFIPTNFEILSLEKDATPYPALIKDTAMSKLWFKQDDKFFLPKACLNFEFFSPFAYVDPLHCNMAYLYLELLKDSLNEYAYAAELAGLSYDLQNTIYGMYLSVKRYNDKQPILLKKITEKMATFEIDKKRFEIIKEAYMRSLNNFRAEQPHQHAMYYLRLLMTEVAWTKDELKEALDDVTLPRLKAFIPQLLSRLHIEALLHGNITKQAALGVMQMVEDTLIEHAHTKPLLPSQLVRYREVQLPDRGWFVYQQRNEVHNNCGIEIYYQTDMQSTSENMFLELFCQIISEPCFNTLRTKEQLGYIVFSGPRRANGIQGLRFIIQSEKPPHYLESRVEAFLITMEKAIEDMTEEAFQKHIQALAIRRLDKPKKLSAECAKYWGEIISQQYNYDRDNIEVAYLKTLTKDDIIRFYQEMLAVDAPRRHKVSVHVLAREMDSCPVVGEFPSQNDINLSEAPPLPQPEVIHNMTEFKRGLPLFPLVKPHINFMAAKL

[2] = Drug uptake in human HeLa cells at 5 uM using FITC-labeled compound after 2 hrs at 310 K by DAPI-staining based confocal microscopy; format: ADME, cell-based
[3] = Drug uptake in human HeLa cells at 5 uM using FITC-labeled compound after 2 hrs at 310 K by trypan blue-fluorescence based FACS analysis; format: ADME, cell-based
Method in brief: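 HeLa cells were grown overnight in DMEM with 10% FBS, then given 5 μM FITC-labelled peptide in FBS-free medium for 2 h at 310 K. Cells were washed with PBS and 0.4% trypan blue, trypsinized and washed. Mean fluorescence was measured by flow cytometry with gated cell counts. Three independent experiments.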

[4] = Hemolytic activity against mouse RBC at 300 uM after 1 hr at 310 K; format: ADME, cell-based, Erythrocyte; details: mouse red blood cells (erythrocytes), read-out: Activity
Method in brief: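 Fresh mouse red cells were washed six times and suspended at 1 × 10^8 cells/mL in PBS. Peptides at 2.3–300 μM were added for 1 h at 310 K. After centrifugation, hemoglobin in the supernatant was read at 576 nm. PBS served as 0% and 0.1% Triton X-100 as 100% lysis. Three independent experiments in duplicate.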

[5] = tested on: HeLa; experiment: Cytotoxicity against human HeLa cells assessed as reduction in cell viability at <300 uM after 24 hrs at 310 K by MTT assay; format: cell-based
Method in brief: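 HeLa cells were grown overnight in DMEM with 10% FBS, then exposed to serial dilutions starting at 300 μM in medium with 5% FBS for 24 h at 310 K under 5% CO2. MTT was added for a further 4 h and formazan absorbance read at 490 nm. Three independent experiments in duplicate.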

Compound | IC50 [1] | also measured
CC(C)C[C@H](NC(=O)[C@H](C)NC(=O)[C@H](CCC(=O)O)NC(=O)[C@@H]1CCCN1C(=O)[C@H]1CCCN1C(=O)[C@H](Cc1ccccc1)NC(=O)[C@H](CCCNC(=N)N)NC(=O)[C@H](Cc1c[nH]c2ccccc12)NC(=O)[C@@H](N)CCC(=O)O)C(=O)N[C@@H](Cc1ccc(O)cc1)C(=O)N[C@@H](CC(C)C)C(=O)N[C@H](C(N)=O)C(C)C | 86 nM | –
CC(C)C[C@H](NC(=O)[C@H](C)NC(=O)[C@@H](N)CCC(=O)O)C(=O)N[C@@H](Cc1ccc(O)cc1)C(=O)N[C@@H](CC(C)C)C(=O)N[C@H](C(=O)N[C@@H](CS)C(=O)NCC(N)=O)C(C)C (H-EALYLVCG-NH2) | 230 nM | –
CC[C@H](C)[C@H](N)C1=N[C@H](C(=O)N[C@@H](CC(C)C)C(=O)N[C@H](CCC(=O)O)C(=O)N[C@H](C(=O)N[C@H]2CCCCNC(=O)[C@H](CC(N)=O)NC(=O)[C@@H](CC(=O)O)NC(=O)[C@H](Cc3cnc[nH]3)NC(=O)[C@@H](Cc3ccccc3)NC(=O)[C@H]([C@@H](C)CC)NC(=O)[C@@H](CCCN)NC2=O)[C@@H](C)CC)CS1 [BACITRACIN] ({Ileψ(thiazoline)Cys}-L[dE]IK[dOrn]I[dF]H[dD]N; lactam 4-C) | > 200000 nM | –
CC(C)C[C@H](NC(=O)[C@@H]1CSC[C@H](NC(=O)[C@H](Cc2ccccc2)NC(=O)[C@H](CCCNC(=N)N)NC(=O)[C@H](Cc2c[nH]c3ccccc23)NC(=O)[C@@H](N)CCC(=O)O)C(=O)NCC(=O)NCC(=O)NCC(=O)N2CCC[C@@H]2C(=O)N2CCC[C@H]2C(=O)N[C@@H](CCC(=O)O)C(=O)N1)C(=O)N[C@@H](Cc1ccc(O)cc1)C(=O)N[C@@H](CC(C)C)C(=O)N[C@H](C(=O)N[C@H](CS)C(=O)NCC(N)=O)C(C)C | 77 nM | –
CC(C)C[C@H](NC(=O)[C@H](C)NC(=O)[C@H](CCC(=O)O)NC(=O)[C@@H]1CCCN1C(=O)[C@H]1CCCN1C(=O)[C@H](Cc1ccccc1)NC(=O)[C@H](CCCNC(=N)N)NC(=O)[C@H](Cc1c[nH]c2ccccc12)NC(=O)[C@@H](N)CCC(=O)O)C(=O)N[C@@H](Cc1ccc(O)cc1)C(N)=O | 601 nM | –
CC(C)C[C@H](NC(=O)[C@H](C)NC(=O)[C@H](CCC(=O)O)NC(=O)[C@@H]1CCCN1C(=O)[C@H]1CCCN1C(=O)[C@H](Cc1ccccc1)NC(=O)[C@@H](N)CCCNC(=N)N)C(=O)N[C@@H](Cc1ccc(O)cc1)C(N)=O | > 20000 nM | –
CC(C)C[C@H](NC(=O)[C@H](C)NC(=O)[C@H](CCC(=O)O)NC(=O)CNC(=O)CNC(=O)[C@H](Cc1ccccc1)NC(=O)[C@H](CCCNC(=N)N)NC(=O)[C@H](Cc1c[nH]c2ccccc12)NC(=O)[C@@H](N)CCC(=O)O)C(=O)N[C@@H](Cc1ccc(O)cc1)C(=O)N[C@@H](CC(C)C)C(=O)N[C@H](C(=O)N[C@@H](CS)C(=O)NCC(N)=O)C(C)C (H-EWRFGGEALYLVCG-NH2) | 300 nM | Drug uptake [2]: Active; Drug uptake [3]: Active; hemolysis at 1 h, 300 µM [4]: < 10%
CC(C)C[C@H](NC(=O)[C@H](C)NC(=O)[C@H](CCC(=O)O)NC(=O)[C@@H]1CCCN1C(=O)[C@H]1CCCN1C(=O)[C@H](Cc1ccccc1)NC(=O)[C@@H](N)CCCNC(=N)N)C(=O)N[C@@H](Cc1ccc(O)cc1)C(=O)N[C@@H](CC(C)C)C(=O)N[C@H](C(N)=O)C(C)C | > 20000 nM | –
CC(C)C[C@H](NC(=O)[C@H](C)NC(=O)[C@H](CCC(=O)O)NC(=O)[C@@H]1CCCN1C(=O)[C@H]1CCCN1C(=O)[C@H](Cc1ccccc1)NC(=O)[C@H](CCCNC(=N)N)NC(=O)[C@H](Cc1c[nH]c2ccccc12)NC(=O)[C@@H](N)CCC(=O)O)C(=O)N[C@@H](Cc1ccc(O)cc1)C(=O)N[C@@H](CC(C)C)C(=O)N[C@H](C(=O)N[C@H](CS)C(=O)NCC(N)=O)C(C)C | 74 nM | Drug uptake [2]: Active; Drug uptake [3]: Active
CC(C)C[C@H](NC(=O)[C@H](C)NC(=O)[C@@H](N)CCC(=O)O)C(=O)N[C@@H](Cc1ccc(O)cc1)C(=O)N[C@@H](CC(C)C)C(=O)N[C@H](C(=O)N[C@@H](CS)C(=O)NCC(=O)N1CCC[C@@H]1C(=O)N1CCC[C@H]1C(=O)N[C@@H](Cc1ccccc1)C(=O)N[C@@H](CCCNC(=N)N)C(=O)N[C@@H](Cc1c[nH]c2ccccc12)C(=O)N[C@@H](CCC(=O)O)C(N)=O)C(C)C | 170 nM | –
CC(C)C[C@H](NC(=O)[C@@H]1CSC[C@H](NC(=O)[C@H](Cc2ccccc2)NC(=O)[C@H](CCCNC(=N)N)NC(=O)[C@H](Cc2c[nH]c3ccccc23)NC(=O)[C@@H](N)CCC(=O)O)C(=O)NCC(=O)N2CCC[C@@H]2C(=O)N2CCC[C@H]2C(=O)N[C@@H](CCC(=O)O)C(=O)N1)C(=O)N[C@@H](Cc1ccc(O)cc1)C(=O)N[C@@H](CC(C)C)C(=O)N[C@H](C(=O)N[C@H](CS)C(=O)NCC(N)=O)C(C)C | 60 nM | –
CC(C)C[C@H](NC(=O)[C@@H]1CNC(=O)C[C@H](NC(=O)[C@H](Cc2ccccc2)NC(=O)[C@H](CCCNC(=N)N)NC(=O)[C@H](Cc2c[nH]c3ccccc23)NC(=O)[C@@H](N)CCC(=O)O)C(=O)NCC(=O)NCC(=O)NCC(=O)N2CCC[C@@H]2C(=O)N2CCC[C@H]2C(=O)N[C@@H](CCC(=O)O)C(=O)N1)C(=O)N[C@@H](Cc1ccc(O)cc1)C(=O)N[C@@H](CC(C)C)C(=O)N[C@H](C(=O)N[C@@H](CS)C(=O)NCC(N)=O)C(C)C | 44 nM | Drug uptake [2]: Active; Drug uptake [3]: Active
CC(=O)N[C@@H](CCC(=O)O)C(=O)N[C@@H](Cc1ccccc1)C(=O)N[C@@H](CC(C)C)C(=O)N[C@@H](Cc1c[nH]c2ccccc12)C(=O)N[C@@H](C)C(=O)NCC(=O)N1CCC[C@@H]1C(=O)N1CCC[C@H]1C(=O)N[C@@H](Cc1ccc(O)cc1)C(=O)N[C@@H](C)C(=O)N[C@@H](CS)C(=O)N[C@H](C(=O)NCC(=O)N[C@@H](CCCNC(=N)N)C(=O)N[C@@H](CC(C)C)C(=O)N[C@@H](CCC(=O)O)C(N)=O)C(C)C | – | hemolysis at 1 h, 300 µM [4]: < 10%; Activity [5]: Non-Toxic
